Shown are actives, neighbours in structure and some others; about 3.6% of the full set was active somewhere.
Phagocytosis inh: macrophage phagocytosis inhibition. inhibition, % at 5 µM. J774A.1 macrophage IgG-bead phagocytosis, imaging. AID 1029. hit rate 0.07% among 110,000;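 active means inhibition above the mean of the plate negative controls plus 5 SD, cut at about 13% in these data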;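 further: phagocytic index as fraction of beads internalized from green versus red external bead signal; plate controls were DMSO negative control for no effect and cytochalasin-D positive control for full effect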
Yeast lifespan up: extends the lifespan of yeast. S. cerevisiae growth with nicotinamide, OD615; deaD strain in restrictive glucose medium. inhibition of the nicotinamide effect, % at 10 µM. hit rate 0.68% among 130,000;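 active means inhibition above a set limit, placed 3 SD over the median of all compounds, cut at about 26% in these data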;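 further: 0% = nicotinamide-treated wells and 100% = cells grown without nicotinamide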
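assay system = DeaD-strain S. cerevisiae | buffer or medium = restrictive glucose medium | reagent = 1.5 mM nicotinamide | compound = 10 µM single point, 0.25% DMSO | incubation = 48 h compound exposure at 30 °C, humidified | signal = OD615 measurement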
Measles CPE: protection of cells from measles virus. protection (pct of control), % at 4 µM. hit rate 1.5% among 140,000. Measles virus-infected cells, CPE protection, absorbance. AID 841; in the data active means protection mostly above about 24%, no sharp cut-off; inactive means mostly below about 26%
RAM network inh: blocks the yeast RAM network; S. cerevisiae dse1pr::URA3 reporter, 5-FOA growth OD615, 2 d; analog-sensitive cbk1-as2 kinase mutant strain; inhibition, % at 50 µM; hit rate 1.8% among 190,000; AID 868;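 active means inhibition above a set limit, 3 SD over mean compound inhibition, cut at about 8.4% in these data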;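 further: 0% = DMSO-only wells with no growth and 100% = 10 µM 1-NA-PP1 full growth; inhibition rescues growth on 5-FOA so higher OD means more RAM inhibition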
BB579 growth dn: reduces growth of yeast BB579 in restrictive medium; inhibition, % at 10 µM; S. cerevisiae BB579 growth, OD615, 48 h; hit rate 0.51% among 140,000;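 active means inhibition above a set limit, 3 SD over the mean compound inhibition, cut at about 44% in these data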
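Assay system – yeast BB579 (DeaD) · Dosing – single compound dose of 10 µM, 0.25% DMSO final · Detection – OD615 turbidity measurement · Buffer or medium – CSMM-D restrictive synthetic medium containing dextrose (glucose) · Benchmarks – positive control amphotericin B 10 µg/mL · Incubation – 48 h exposure, 30 °C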
Starred values were filed as active, the others as inactive; . = no result given; + = active, no number; [ ] = dose if it differs, or a comment.

SMILES	Phagocytosis inh	Yeast lifespan up	Measles CPE	RAM network inh	BB579 growth dn
CCOC(=O)CCNC(=O)Nc1ccc2nc(C)n(Cc3ccc(Cl)cc3)c(=O)c2c1	1.8	-4.0	38.3*	2.1	-16.4
CC1CCc2c(sc(NS(=O)(=O)c3ccccc3)c2C(=O)OC(C)C)C1 (stereo not given)	.	.	5.5	0.7	-27.5
Cc1cc(C(=O)CSc2ccc(F)cc2)cc(C)c1OC(=S)N(C)C	-0.6	-5.7	4.8	8.8*	-54.0
Cn1c(N)c(C(=O)c2ccc(Cl)cc2)c(=O)n(C)c1=O	-14.6	-4.2	21.0	-0.5	-10.9
CC(CCc1ccccc1)NC(=O)C(=O)N1CCOCC1 (stereo not given)	.	.	.	2.4	.
COc1ccccc1C1CC(c2c(-c3ccccc3)c3cc(Cl)ccc3[nH]c2=O)=NN1S(C)(=O)=O (stereo not given)	.	2.2	2.3	6.5	-36.5
NC(=O)CSc1nc(-c2ccccc2)c(-c2ccccc2)o1	.	.	29.8	11.4*	-40.0
COc1ccccc1/C=C/C(=O)c1c2c(c(C)[nH]c1=O)CCCC2	.	-1.1	19.1	1.2	-19.4
CCOC(=O)c1[nH]c(=O)[nH]c1COC(=O)c1cc2ccccc2o1	-0.3	-6.5	39.7*	0.3	-14.2
Cc1ccc(S(=O)(=O)N2CCC(=O)N(C(COCc3ccc(C(F)(F)F)cc3)Cc3ccccc3)CC2)cc1 (stereo not given)	.	2.4	1.2	10.0*	-31.9
Cc1ccsc1/C=C1\SC(=S)N(CC2CCCO2)C1=O (stereo not given)	.	.	.	2.1	.
O=C(Nn1c(-c2ccc(F)cc2)nc2ccccc2c1=O)C1CCCCC1	-1.1	-7.2	21.5	1.1	-40.9
O=C(c1ccccc1)N1CCN(C(=O)c2ccccc2)CC1	.	.	37.6*	1.1	-25.4
CCOC(=O)N1CCC(NC(=O)C2CCN(S(=O)(=O)c3cccs3)CC2)CC1	43.7*	-6.4	4.3	0.9	-31.1
OC(CN1CCN(c2ccccn2)CC1)Cn1c2ccc(Cl)cc2c2cc(Cl)ccc21 (stereo not given)	.	-26.8	9.6	-1.1	99.3*
C/C(CCN1CCc2nc(-c3ccccc3)c(-c3ccccc3)cc2C1)=N\O[C@@H](C)c1cc(-c2c(C)cc(C)cc2C)no1	.	3.7	4.6	0.8	-51.2
Cc1ccc(S(=O)(=O)N2CCCCC2)cc1NS(=O)(=O)c1cccc(C(=O)O)c1	4.0	0.4	3.4	1.6	-7.3
COc1ccc(N/N=C(\C#N)C(N)=O)cc1	-7.8	6.8	7.7	2.2	58.5*
COC(=O)COc1ccc(S(=O)(=O)N2CCN(c3ccccc3F)CC2)cc1C	-0.8	-2.4	27.0*	2.2	-27.0
O=C(O)CCCNc1cc(N2CCC3(CC2)OCCO3)c2noc3c2c1C(=O)c1ccccc1-3	.	13.9	11.6	8.7*	-21.3
Cc1csc(N/N=C\c2cccnc2)n1	.	.	.	2.8	.
Cn1c(-c2ccc(N)cc2)nc2ccccc21	1.1	-12.2	21.8*	2.4	-57.3
COc1cc(OC)cc(C(=O)N[C@H](C(=O)OCC(=O)Nc2ccc(F)c(F)c2)C(C)C)c1	0.2	0.0	6.9	8.6*	-9.9
Cn1ccs/c1=N\C(=O)Nc1ccccc1	.	.	.	2.7	.
Cc1ccc(S(=O)(=O)C/N=C(/NC(=S)N(c2ccccc2)c2ccccc2)c2ccccc2)cc1	0.5	45.8*	23.6	1.3	-45.9
SMILES	Phagocytosis inh	Yeast lifespan up	Measles CPE	RAM network inh	BB579 growth dn
Cc1cccc(C)c1NC(=O)NC1(C(=O)NCCN2CCOCC2)CCCCC1	.	.	.	1.6	.
Cc1cc(C)c(NC(=O)c2ccc[n+](Cc3ccc([N+](=O)[O-])cc3)c2)c(C)c1	-9.0	0.5	10.1	-0.5	-26.5
O=C1C(Nc2ccc(O)cc2)=C/C(=N/S(=O)(=O)c2cccs2)c2ccccc21	.	.	.	11.2*	.
OC(CNCc1ccco1)Cn1c2ccc(Br)cc2c2cc(Br)ccc21 (stereo not given)	-1.4	-14.6	3.0	0.7	-48.8
COc1ccc(-c2ccnc(SCC(=O)c3ccc(OC)c(OC)c3)n2)cc1	-9.6	0.2	3.9	4.7	-19.1
Cc1cc(O)c(/C=N/Nc2ccccc2)c(=O)o1	0.9	-15.7	4.6	0.2	86.8*
O=C(CCn1c(=O)c2sccc2n(CC(=O)OCc2ccccc2)c1=O)NCc1ccccc1	-0.4	9.9	8.7	11.3*	-46.2
Cc1nc2ccccn2c1C(=O)NC1CCCc2ccccc21 (stereo not given)	.	.	.	0.4	.
COC(=O)c1ccc(OC(=O)CS(=O)c2ccccc2[N+](=O)[O-])cc1 (stereo not given)	.	.	.	-1.4	.
Cc1sc2ncnc(N/N=C/c3ccccc3O)c2c1C	-11.4	1.9	2.6	-1.0	68.3*
CCCOc1ccc(/C(O)=C2/C(=O)C(=O)N(c3cc(C)on3)C2c2ccc(C(=O)OC)cc2)cc1 (stereo not given)	.	-28.4	5.5	10.9*	2.3
O=C(Nc1ccc(Cn2cccn2)cc1)c1ccc(COc2ccc(Br)cc2)cc1	.	-3.8	18.3	2.0	-31.4

Bioassay records as filed in PubChem BioAssay.
